# System: Fibroblast
# Assay: Multiplex assay against human fibroblast
# Assay type: toxicity, cell-based
# Summary of the method: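 Live cells carried four stains from seeding: Hoechst33342, BioTracker Green Microtubule Cytoskeleton Dye, MitoTracker Red and Annexin V Alexa Fluor 680. They were imaged on a CQ1 microscope at 37°C and 5% CO2 after compound addition. Using CellPathfinder machine-learning gating, cells were split into Hoechst high-intensity objects or normal cells, normal cells into healthy, pyknosed or fragmented nuclei, and pyknosed cells into mitotic or apoptotic; tubulin, mitochondrial-mass and membrane-permeability phenotypes are per cents of healthy-nucleus cells.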
# [1] = 12 h, 1 µM, compound concentration 1 uM, replicate 1
# [2] = 12 h, 1 µM, compound concentration 1 uM, replicate 2
# [3] = 12 h, 10 µM, compound concentration 10 uM, replicate 1
# [4] = 12 h, 10 µM, compound concentration 10 uM, replicate 2
# [5] = 24 h, 1 µM, compound concentration 1 uM, replicate 1
# [6] = 24 h, 1 µM, compound concentration 1 uM, replicate 2
# [7] = 24 h, 10 µM, compound concentration 10 uM, replicate 1
# [8] = 24 h, 10 µM, compound concentration 10 uM, replicate 2
# [9] = 48 h, 1 µM, compound concentration 1 uM, replicate 1
# [10] = 48 h, 1 µM, compound concentration 1 uM, replicate 2
# [11] = 48 h, 10 µM, compound concentration 10 uM, replicate 1
# [12] = 48 h, 10 µM, compound concentration 10 uM, replicate 2
compound,measurement,setting,value
Cl.O=C(O)c1cc(-c2ccc(C3CCNCC3)cc2)c2ccc(-c3ccc(C(F)(F)F)cc3)cc2c1,Population Apoptotic (%),[1],65%
same,Population Fragmented Nuclei (%),[1],31%
same,Population Healthy Nuclei (%),[1],31%
same,Population Hoechst High Intensity Objects (%),[1],20%
same,Population Membrane Permeable-Phenotype (%),[1],31%
same,Population Mitochondria Different-Phenotype (%),[1],5%
same,Population Mitotic Cells (%),[1],34%
same,Population Normal (%),[1],79%
same,Population Pyknosed Nuclei (%),[1],37%
same,Population Tubulin-Different-Phenotype (%),[1],21%
same,Total Cell Count,[1],77
same,Population Apoptotic (%),[2],50%
same,Population Fragmented Nuclei (%),[2],11%
same,Population Healthy Nuclei (%),[2],83%
same,Population Hoechst High Intensity Objects (%),[2],5%
same,Population Membrane Permeable-Phenotype (%),[2],3%
same,Population Mitochondria Different-Phenotype (%),[2],16%
same,Population Mitotic Cells (%),[2],50%
same,Population Normal (%),[2],94%
same,Population Pyknosed Nuclei (%),[2],5%
same,Population Tubulin-Different-Phenotype (%),[2],36%
same,Total Cell Count,[2],60
same,Population Apoptotic (%),[3],62%
same,Population Fragmented Nuclei (%),[3],27%
same,Population Healthy Nuclei (%),[3],40%
same,Population Hoechst High Intensity Objects (%),[3],18%
same,Population Membrane Permeable-Phenotype (%),[3],5%
same,Population Mitochondria Different-Phenotype (%),[3],20%
same,Population Mitotic Cells (%),[3],37%
same,Population Normal (%),[3],81%
same,Population Pyknosed Nuclei (%),[3],32%
same,Population Tubulin-Different-Phenotype (%),[3],57%
same,Total Cell Count,[3],122
same,Population Apoptotic (%),[4],60%
same,Population Fragmented Nuclei (%),[4],14%
same,Population Healthy Nuclei (%),[4],64%
same,Population Hoechst High Intensity Objects (%),[4],14%
same,Population Membrane Permeable-Phenotype (%),[4],10%
same,Population Mitochondria Different-Phenotype (%),[4],13%
same,Population Mitotic Cells (%),[4],40%
same,Population Normal (%),[4],85%
same,Population Pyknosed Nuclei (%),[4],21%
same,Population Tubulin-Different-Phenotype (%),[4],23%
same,Total Cell Count,[4],38
same,Population Apoptotic (%),[5],62%
same,Population Fragmented Nuclei (%),[5],24%
same,Population Healthy Nuclei (%),[5],47%
same,Population Hoechst High Intensity Objects (%),[5],21%
same,Population Membrane Permeable-Phenotype (%),[5],44%
same,Population Mitochondria Different-Phenotype (%),[5],7%
same,Population Mitotic Cells (%),[5],37%
same,Population Normal (%),[5],78%
same,Population Pyknosed Nuclei (%),[5],28%
same,Population Tubulin-Different-Phenotype (%),[5],44%
same,Total Cell Count,[5],73
same,Population Apoptotic (%),[6],20%
same,Population Fragmented Nuclei (%),[6],11%
same,Population Healthy Nuclei (%),[6],79%
same,Population Hoechst High Intensity Objects (%),[6],3%
same,Population Membrane Permeable-Phenotype (%),[6],4%
same,Population Mitochondria Different-Phenotype (%),[6],9%
same,Population Mitotic Cells (%),[6],80%
same,Population Normal (%),[6],96%
same,Population Pyknosed Nuclei (%),[6],9%
same,Population Tubulin-Different-Phenotype (%),[6],30%
same,Total Cell Count,[6],62
same,Population Apoptotic (%),[7],53%
same,Population Fragmented Nuclei (%),[7],35%
same,Population Healthy Nuclei (%),[7],36%
same,Population Hoechst High Intensity Objects (%),[7],15%
same,Population Membrane Permeable-Phenotype (%),[7],12%
same,Population Mitochondria Different-Phenotype (%),[7],27%
same,Population Mitotic Cells (%),[7],46%
same,Population Normal (%),[7],84%
same,Population Pyknosed Nuclei (%),[7],28%
same,Population Tubulin-Different-Phenotype (%),[7],62%
same,Total Cell Count,[7],131
same,Population Apoptotic (%),[8],61%
same,Population Fragmented Nuclei (%),[8],17%
same,Population Healthy Nuclei (%),[8],61%
same,Population Hoechst High Intensity Objects (%),[8],8%
same,Population Membrane Permeable-Phenotype (%),[8],7%
same,Population Mitochondria Different-Phenotype (%),[8],5%
same,Population Mitotic Cells (%),[8],38%
same,Population Normal (%),[8],91%
same,Population Pyknosed Nuclei (%),[8],20%
same,Population Tubulin-Different-Phenotype (%),[8],16%
same,Total Cell Count,[8],56
same,Population Apoptotic (%),[9],50%
same,Population Fragmented Nuclei (%),[9],30%
same,Population Healthy Nuclei (%),[9],40%
same,Population Hoechst High Intensity Objects (%),[9],20%
same,Population Membrane Permeable-Phenotype (%),[9],48%
same,Population Mitochondria Different-Phenotype (%),[9],0%
same,Population Mitotic Cells (%),[9],50%
same,Population Normal (%),[9],79%
same,Population Pyknosed Nuclei (%),[9],29%
same,Population Tubulin-Different-Phenotype (%),[9],40%
same,Total Cell Count,[9],78
same,Population Apoptotic (%),[10],100%
same,Population Fragmented Nuclei (%),[10],16%
same,Population Healthy Nuclei (%),[10],82%
same,Population Hoechst High Intensity Objects (%),[10],8%
same,Population Membrane Permeable-Phenotype (%),[10],6%
same,Population Mitochondria Different-Phenotype (%),[10],2%
same,Population Mitotic Cells (%),[10],0%
same,Population Normal (%),[10],91%
same,Population Pyknosed Nuclei (%),[10],1%
same,Population Tubulin-Different-Phenotype (%),[10],26%
same,Total Cell Count,[10],104
same,Population Apoptotic (%),[11],76%
same,Population Fragmented Nuclei (%),[11],42%
same,Population Healthy Nuclei (%),[11],46%
same,Population Hoechst High Intensity Objects (%),[11],21%
same,Population Membrane Permeable-Phenotype (%),[11],11%
same,Population Mitochondria Different-Phenotype (%),[11],9%
same,Population Mitotic Cells (%),[11],23%
same,Population Normal (%),[11],78%
same,Population Pyknosed Nuclei (%),[11],11%
same,Population Tubulin-Different-Phenotype (%),[11],37%
same,Total Cell Count,[11],146
same,Population Apoptotic (%),[12],100%
same,Population Fragmented Nuclei (%),[12],57%
same,Population Healthy Nuclei (%),[12],38%
same,Population Hoechst High Intensity Objects (%),[12],9%
same,Population Membrane Permeable-Phenotype (%),[12],4%
same,Population Mitochondria Different-Phenotype (%),[12],12%
same,Population Mitotic Cells (%),[12],0%
same,Population Normal (%),[12],90%
same,Population Pyknosed Nuclei (%),[12],3%
same,Population Tubulin-Different-Phenotype (%),[12],58%
same,Total Cell Count,[12],139

# From ChEMBL document CHEMBL4689842, “EUbOPEN Chemogenomics Library wave 1” (2021)
